Laboratory results: ChEMBL document CHEMBL2429806, “Designed Trpzip-3 β-Hairpin Inhibits Amyloid Formation in Two Different Amyloid Systems” (ACS Med Chem Lett, 2013)

Biological target: Transthyretin (Homo sapiens) (UniProt P02766)
Assay: Inhibition of transthyretin (unknown origin) aggregation at 2 mol equiv measured at 36 hrs by congo red assay relative to control
Summary of the method: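 TTR aggregation was induced at pH 4.5 with or without the test agent. Aggregation was scored by Congo red at its peak, 36 h. Thioflavin T was not usable because dissolved, filtered TTR gives high background fluorescence.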

inhibition: > 90%
Structure (SMILES): O=C(O)c1cc(-c2ccc(F)cc2F)ccc1O
